Reference: ChEMBL document CHEMBL3085704, “Methyl-thiazoles: a novel mode of inhibition with the potential to develop novel inhibitors targeting InhA in Mycobacterium tuberculosis” (J Med Chem, 2013)
≈ marks a conversion by molar mass, not a printed value.

What was measured:
[1] = target: T1, Enoyl-[acyl-carrier-protein] reductase [NADH] (Mycobacterium tuberculosis, UniProt P9WGR1); assay: Inhibition of wild type Mycobacterium tuberculosis inhA
T1 sequence (P9WGR1 whole entry): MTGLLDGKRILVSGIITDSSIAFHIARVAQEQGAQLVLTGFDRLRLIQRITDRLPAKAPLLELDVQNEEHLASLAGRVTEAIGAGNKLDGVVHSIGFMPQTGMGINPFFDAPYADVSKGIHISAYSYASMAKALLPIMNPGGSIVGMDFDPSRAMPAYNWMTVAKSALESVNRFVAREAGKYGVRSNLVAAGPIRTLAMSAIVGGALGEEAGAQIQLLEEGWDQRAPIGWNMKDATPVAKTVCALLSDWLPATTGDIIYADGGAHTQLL

[2] = target: T1, Enoyl-[acyl-carrier-protein] reductase [NADH]; assay: Inhibition of Mycobacterium tuberculosis full length inhA expressed in Escherichia coli BL21 preincubated for 15 mins by fluorescence based assay in presence of NADH
[3] = test system: Mycobacterium tuberculosis; assay: Antimycobacterial activity against Mycobacterium tuberculosis H37Rv ATCC 27294 assessed as parasite growth inhibition after 7 days by Alamar Blue assay; type: functional; conditions: H37Rv ATCC 27294, 168 h
[4] = target: Cytochrome P450 3A4 (Homo sapiens, UniProt P08684); assay: Inhibition of CYP3A4 (unknown origin); type: ADME
Chain of Cytochrome P450 3A4 (P08684 whole entry): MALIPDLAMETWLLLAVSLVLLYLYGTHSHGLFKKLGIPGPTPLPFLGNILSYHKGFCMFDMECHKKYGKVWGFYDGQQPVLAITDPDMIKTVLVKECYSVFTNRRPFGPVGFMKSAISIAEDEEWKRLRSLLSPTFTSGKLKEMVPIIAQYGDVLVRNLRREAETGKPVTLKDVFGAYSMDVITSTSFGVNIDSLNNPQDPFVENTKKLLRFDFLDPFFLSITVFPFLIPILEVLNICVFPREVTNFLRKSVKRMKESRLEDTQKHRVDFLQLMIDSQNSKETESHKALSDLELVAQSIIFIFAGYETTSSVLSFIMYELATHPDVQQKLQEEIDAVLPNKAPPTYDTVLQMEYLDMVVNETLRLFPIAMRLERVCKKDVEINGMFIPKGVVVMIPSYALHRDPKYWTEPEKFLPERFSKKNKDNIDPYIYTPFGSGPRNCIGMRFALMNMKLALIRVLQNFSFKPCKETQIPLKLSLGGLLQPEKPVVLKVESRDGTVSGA

[5] = Fraction unbound in plasma (unknown origin); type: ADME, cell-free
[6] = Aqueous solubility of the compound; type: physicochemical; conditions: buffer
[7] = Cytotoxicity against human A549 cells assessed as growth inhibition after 7 days by Alamar Blue assay; type: cell-based; conditions: read-out: MIC
[8] = target: T1, Enoyl-[acyl-carrier-protein] reductase [NADH]; assay: Binding affinity to Mycobacterium tuberculosis NADH-bound form of full length inhA (1 to 255) by SPR assay
[9] = target: T1, Enoyl-[acyl-carrier-protein] reductase [NADH]; assay: Binding affinity to Mycobacterium tuberculosis NADH-bound form full length inhA (1 to 255) by isothermal titration calorimetry assay
Summary of the method: (§1)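 InhA titrated with compound by isothermal titration calorimetry, either as apo enzyme or pre-bound to NADH or NAD+ cofactor. No enoyl-ACP substrate was present. ITC data were used mainly to derive Kd and binding stoichiometry.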

[10] = target: T1, Enoyl-[acyl-carrier-protein] reductase [NADH]; assay: Binding affinity to Mycobacterium tuberculosis NAD+-bound form of full length inhA (1 to 255) by isothermal titration calorimetry assay; summary of the method: as §1
[11] = target: T2, Enoyl-[acyl-carrier-protein] reductase [NADH] (Mycobacterium tuberculosis) (UniProt P9WGR1); conditions: 50 uM
T2 sequence (whole entry): T1 sequence (P9WGR1 whole entry)

[12] = target: T2, Enoyl-[acyl-carrier-protein] reductase [NADH] (Mycobacterium tuberculosis); conditions: 50 uM; remark: listed apart in the source
[13] = target: T2, Enoyl-[acyl-carrier-protein] reductase [NADH] (Mycobacterium tuberculosis)
[14] = target: T2, Enoyl-[acyl-carrier-protein] reductase [NADH] (Mycobacterium tuberculosis); remark: listed apart in the source
[15] = target: T2, Enoyl-[acyl-carrier-protein] reductase [NADH] (Mycobacterium tuberculosis); remark: listed apart in the source
[16] = target: T3, Adenosine receptor A1 (Homo sapiens) (UniProt P30542); assay: Inhibition of adenosine A1 receptor (unknown origin) at 30 uM
T3 sequence (whole entry): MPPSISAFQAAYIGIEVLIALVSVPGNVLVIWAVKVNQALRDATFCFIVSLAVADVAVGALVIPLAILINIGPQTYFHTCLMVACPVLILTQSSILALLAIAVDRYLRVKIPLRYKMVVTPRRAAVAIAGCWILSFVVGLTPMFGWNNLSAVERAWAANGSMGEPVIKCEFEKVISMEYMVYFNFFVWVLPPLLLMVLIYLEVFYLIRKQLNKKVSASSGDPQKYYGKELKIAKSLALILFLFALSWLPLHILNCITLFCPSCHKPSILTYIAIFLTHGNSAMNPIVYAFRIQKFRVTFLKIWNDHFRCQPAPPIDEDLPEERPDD

[17] = target: T4, Adenosine receptor A3 (Homo sapiens) (UniProt P0DMS8); assay: Inhibition of adenosine A3 receptor (unknown origin) at 30 uM
T4 sequence (whole entry): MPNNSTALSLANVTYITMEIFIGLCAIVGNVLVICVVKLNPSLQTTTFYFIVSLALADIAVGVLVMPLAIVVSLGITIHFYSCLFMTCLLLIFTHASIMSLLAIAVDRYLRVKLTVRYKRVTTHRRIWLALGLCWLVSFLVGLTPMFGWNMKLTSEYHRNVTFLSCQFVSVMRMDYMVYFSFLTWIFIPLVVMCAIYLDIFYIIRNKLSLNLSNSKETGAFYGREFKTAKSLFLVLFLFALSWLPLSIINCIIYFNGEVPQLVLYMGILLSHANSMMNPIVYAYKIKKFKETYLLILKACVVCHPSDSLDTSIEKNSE

[18] = organism: Homo sapiens; assay: Inhibition of angiotensin receptor (unknown origin) at 30 uM
[19] = target: T5, Adenosine receptor A1 (Homo sapiens, UniProt P30542); assay: Inhibition of adenosine A1 receptor (unknown origin)
T5 sequence (P30542 whole entry): T3 sequence (whole entry)

[20] = target: 5-hydroxytryptamine receptor 2B (Homo sapiens, UniProt P41595); assay: Inhibition of 5HT2B receptor (unknown origin)
Chain of 5-hydroxytryptamine receptor 2B (P41595 whole entry): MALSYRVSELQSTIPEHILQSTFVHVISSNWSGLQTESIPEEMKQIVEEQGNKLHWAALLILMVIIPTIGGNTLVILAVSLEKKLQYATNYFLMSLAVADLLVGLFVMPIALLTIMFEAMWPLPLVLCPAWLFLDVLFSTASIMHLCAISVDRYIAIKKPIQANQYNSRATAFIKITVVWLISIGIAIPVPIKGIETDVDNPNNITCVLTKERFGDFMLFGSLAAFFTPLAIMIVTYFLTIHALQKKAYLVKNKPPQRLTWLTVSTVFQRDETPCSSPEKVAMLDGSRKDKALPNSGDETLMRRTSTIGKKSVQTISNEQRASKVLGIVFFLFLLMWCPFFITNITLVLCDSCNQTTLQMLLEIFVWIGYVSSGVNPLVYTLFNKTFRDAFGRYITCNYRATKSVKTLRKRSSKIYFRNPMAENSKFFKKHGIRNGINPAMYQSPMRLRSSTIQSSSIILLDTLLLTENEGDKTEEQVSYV

[21] = target: Phosphodiesterase 4 (Homo sapiens, UniProt P27815+Q08499+Q07343+Q08493); assay: Inhibition of PDE4 (unknown origin); type: protein assay
[22] = test system: Mycobacterium tuberculosis; assay: Antitubercular activity against Mycobacterium tuberculosis; type: functional

Compound: CCCCCCc1ccc(Oc2ccccc2C)c(O)c1
- IC50 [1]: 0.022 µM

Compound: O=C1CC(c2nc3ccccc3n2Cc2ccccc2)CN1C1CCCCC1 (configuration not stated)
- IC50 [2]: 1 µM
- MIC [3]: > 64 µM

Compound: COC(=O)c1cnc2ccc(C#N)cc2c1NCCCc1ccccc1
- IC50 [2]: 0.02 µM
- MIC [3]: > 64 µM

Compound: Cc1csc([C@](C)(O)c2nnc(Nc3ccn(Cc4c(F)cccc4F)n3)s2)n1
- IC50 [4]: 1.9 µM
- fraction unbound [5]: 0.034
- solubility [6]: 208 µM (≈ 90.4 µg/mL)
- MCC at 168 h [7]: 78 µM
- Kd [8]: 0.0115 µM
- Kd [9]: 0.0137 µM
- Kd [10]: 9.3 µM
- IC50 [2]: 0.003 µM
- MIC [3]: 0.19 µM
- ΔTm [11]: 69.3 °C
- ΔTm [12]: 55 °C
- Tm [13]: 56.5 °C
- Tm [14]: 55.2 °C
- Tm [15]: 54.2 °C

Compound: Cc1csc(C(C)(O)c2nnc(Nc3cc(C4CC4)n(Cc4c(F)cccc4F)n3)s2)n1 (racemic)
- IC50 [2]: 0.97 µM
- MIC [3]: > 12.5 µM

Compound: Cc1csc(C(C)(O)c2nnc(NCC3CN(Cc4c(F)cccc4F)C(=O)O3)s2)n1 (racemic)
- IC50 [2]: 0.4 µM
- MIC [3]: > 100 µM

Compound: Cc1csc(C(C)(O)c2nnc(NC(=O)c3ccn(Cc4c(F)cccc4F)n3)s2)n1 (racemic)
- IC50 [2]: 34 µM
- MIC [3]: > 100 µM

Compound: Cc1csc(C(C)(O)c2nnc(Nc3ccn(Cc4c(F)cccc4F)n3)s2)n1 (racemic)
- IC50 [2]: 0.004 µM
- MIC [3]: 0.5 µM

Compound: Cc1csc(C(C)(O)c2nnc(Nc3cnn(Cc4c(F)cccc4F)c3)s2)n1 (racemic)
- IC50 [2]: 0.234 µM
- MIC [3]: 7.5 µM

Compound: Cc1csc(C(C)(O)c2nnc(Nc3ncn(Cc4c(F)cccc4F)n3)s2)n1 (racemic)
- inhibition [16]: 63%
- inhibition [17]: 70%
- inhibition [18]: 69%
- IC50 [4]: 48 µM
- fraction unbound [5]: 0.143
- solubility [6]: 69 µM (≈ 30 µg/mL)
- MCC at 168 h [7]: > 100 µM
- IC50 [2]: 0.03 µM
- MIC [3]: 0.391 µM

Compound: Cc1csc(C(C)(O)c2nnc(NC(=O)Cc3c(F)cccc3F)s2)n1 (racemic)
- IC50 [19]: 21 µM
- IC50 [20]: 64 µM
- IC50 [21]: 23 µM
- IC50 [4]: > 50 µM
- fraction unbound [5]: 0.019
- solubility [6]: 26 µM (≈ 10.3 µg/mL)
- MCC at 168 h [7]: > 100 µM
- IC50 [2]: 0.2 µM
- MIC [3]: 3.75 µM

Compound: Cc1csc(C(C)(O)c2nnc(Nc3cccc(Cc4c(F)cccc4F)n3)s2)n1 (racemic)
- IC50 [2]: < 0.002 µM
- MIC [3]: 3.13 µM

Compound: Cc1csc(C(C)(O)c2nnc(Nc3nccc(Cc4c(F)cccc4F)n3)s2)n1 (racemic)
- IC50 [2]: < 0.002 µM
- MIC [3]: 12.5 µM

Compound: NNC(=O)c1ccncc1 [ISONIAZID]
- MIC [3]: 0.03 mg/L
- MIC [22]: 0.05 µM (≈ 0.00686 µg/mL)

Compound: COc1c(N2C[C@@H]3CCCN[C@@H]3C2)c(F)cc2c(=O)c(C(=O)O)cn(C3CC3)c12 [MOXIFLOXACIN]
- MIC [3]: 0.12 mg/L

Compound: CC/C(C)=C1\OC(=O)[C@H](C)[C@H](O)[C@H](Cc2cccnc2)NC(=O)[C@@H](NC(=O)c2ncccc2O)[C@@H](C)OC1=O [PYRIDOMYCIN]
- MIC [22]: 0.57 µM (≈ 0.308 µg/mL)

Compound: CO[C@H]1/C=C/O[C@@]2(C)Oc3c(C)c(O)c4c(O)c(c(/C=N/N5CCN(C)CC5)c(O)c4c3C2=O)NC(=O)/C(C)=C\C=C\[C@H](C)[C@H](O)[C@@H](C)[C@@H](O)[C@@H](C)[C@H](OC(C)=O)[C@@H]1C [RIFAMPIN]
- MIC [3]: 0.007 mg/L

Compound: Oc1cc(Cl)ccc1Oc1ccc(Cl)cc1Cl [TRICLOSAN]
- MIC [22]: 64 µM (≈ 18.5 µg/mL)
